ChEMBL document CHEMBL1212817, “Design and synthesis of C-2 substituted thiazolo and dihydrothiazolo ring-fused 2-pyridones: pilicides with increased antivirulence activity” (J Med Chem, 2010)

The compounds below were run against T1, Chaperone protein PapD (Escherichia coli, UniProt P15319) (assay: Inhibition of Escherichia coli UTI89 PapD chaperon assessed as inhibition of biofilm formation).
T1 sequence (P15319 whole entry): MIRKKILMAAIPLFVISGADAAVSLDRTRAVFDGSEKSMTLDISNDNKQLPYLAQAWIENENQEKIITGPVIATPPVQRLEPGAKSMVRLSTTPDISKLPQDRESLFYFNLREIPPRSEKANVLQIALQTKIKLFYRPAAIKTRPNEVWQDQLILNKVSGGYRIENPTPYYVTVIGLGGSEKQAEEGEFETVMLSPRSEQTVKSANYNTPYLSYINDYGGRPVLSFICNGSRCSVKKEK
How it was run: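 Pilus-dependent biofilm assay with whole E. coli UTI89 grown on polyvinylchloride in the presence of pilicide; biofilm amount taken as readout of piliation block. IC50 calculated from 16-32 data points at every concentration.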

Structure (SMILES) | IC50
O=C(c1ccccc1)c1sc2c(C3CC3)c(Cc3cccc4ccccc34)cc(=O)n2c1C(=O)O | Not Active
COc1ccc(-c2sc3c(C4CC4)c(Cc4cccc5ccccc45)cc(=O)n3c2C(=O)O)cc1 | Not Active
O=C(O)c1c(-c2ccc3[nH]ccc3c2)sc2c(C3CC3)c(Cc3cccc4ccccc34)cc(=O)n12 | Not Active

What follows are compounds tested on Escherichia coli (assay: Antibacterial activity against Escherichia coli UTI89 assessed as number of wells with agglutination by hemagglutinination assay).
Format: functional
How it was run: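 UTI89 grown with pilicide at 250 μM; culture piliation then scored by hemagglutination titer, expressed as number of wells with agglutination (2ⁿ); value is the average of duplicate runs.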

Structure (SMILES) | Activity
O=C(O)c1c(-c2ccsc2)sc2c(C3CC3)c(Cc3cccc4ccccc34)cc(=O)n12 | 3.5
Cc1cccc(-c2sc3c(C4CC4)c(Cc4cccc5ccccc45)cc(=O)n3c2C(=O)O)c1 | 3
O=C(O)c1c(Cc2ccccc2)sc2c(C3CC3)c(Cc3cccc4ccccc34)cc(=O)n12 | 3
O=C(O)c1c(-c2ccccc2)sc2c(C3CC3)c(Cc3cccc4ccccc34)cc(=O)n12 | 4.5
